In brackets after ≈: the same amount, converted by molar mass. Activity calls are given as the source filed them. No cut-off for these calls is given here.
Legend:
Bacillus cereus [1] = experiment: Antimicrobial activity against Bacillus cereus MTCC 7350 after 24 hrs by broth micro serial dilution method; format: functional; details: MTCC 7350, 24 h
Procedure, shortened: (§1)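 This was broth microdilution in autoclaved Mueller-Hinton broth. 150 µL of compound per well was serially diluted […], and 50 µL of test organism was added. Plates were incubated 24 h at 37 °C and optical density was read.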

Curvularia lunata [2] = experiment: Antifungal activity against Curvularia lunata MTCC 581 assessed as zone of inhibition at 20 uM after 48 hrs by disc diffusion method; format: functional
Procedure, shortened: (§2)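 Spores from 4-day potato dextrose agar cultures, suspended in sterile water at 1.5 × 10⁵ CFU/mL. 0.2 mL was spread on potato dextrose agar. 5 mm filter-paper discs soaked with test compound were laid on the lawn. Incubation was 48 h at 28 °C, then the inhibition zone was measured in mm. Fluconazole was the positive control and acetone the negative control.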

Bacillus cereus [3] = experiment: Antimicrobial activity against Bacillus cereus MTCC 7350 assessed as diameter of inhibition zone at 80 uM after 24 hrs by Kirby -Baur disc diffusion method; format: functional; details: MTCC 7350, 24 h, read-out: DIZ
Procedure, shortened: (§3)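 Kirby-Bauer disc diffusion was used. Acetone stocks (160 µM) were serially doubled down to 80, 40 and 20 µM. 4 µL of each went onto 5 mm sterile paper discs, which were dried 30 min at 50 °C. Inoculum was 1.5 × 10⁸ CFU/mL diluted to 3 × 10² CFU/mL, and 50 µL was spread on Mueller-Hinton agar. After 24 h at 37 °C the inhibition-zone diameter was measured. Ciprofloxacin served as positive control.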

Mus musculus = experiment: Antiinflammatory activity in mouse assessed as inhibition of carrageenan-induced increase in paw volume at 200 mg/kg administered 1 hr prior to carrageenan challenge measured after 3 hrs relative to control; format: functional
Procedure, shortened: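 Mice were fasted 2 h and placed in groups of five. Controls received saline i.p. Phenylbutazone was given at 100 mg/kg i.p., curcumin at 200 mg/kg i.p., and derivatives at 200 mg/kg. After 1 h, 0.1 mL of 1% carrageenan in saline was injected subplantar into the right hind paw. Paw volume was followed by plethysmometer for 3 h, and % inhibition was calculated as (Vc − Vt)/Vc × 100.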

Aspergillus niger [4] = experiment: Antifungal activity against Aspergillus niger MTCC 1108 assessed as zone of inhibition at 80 uM after 48 hrs by disc diffusion method; format: functional; procedure, shortened: as §2
Staphylococcus aureus [5] = experiment: Antimicrobial activity against Staphylococcus aureus ATCC 11632 assessed as diameter of inhibition zone at 40 uM after 24 hrs by Kirby -Baur disc diffusion method; format: functional; procedure, shortened: as §3
Curvularia lunata [6] = experiment: Antifungal activity against Curvularia lunata MTCC 581 assessed as zone of inhibition at 40 uM after 48 hrs by disc diffusion method; format: functional; details: MTCC 581, 48 h, read-out: IZ; procedure, shortened: as §2
Staphylococcus aureus [7] = experiment: Antimicrobial activity against Staphylococcus aureus ATCC 11632 assessed as diameter of inhibition zone at 20 uM after 24 hrs by Kirby -Baur disc diffusion method; format: functional; procedure, shortened: as §3
Bacillus cereus [8] = experiment: Antimicrobial activity against Bacillus cereus MTCC 7350 assessed as diameter of inhibition zone at 40 uM after 24 hrs by Kirby -Baur disc diffusion method; format: functional; procedure, shortened: as §3
Salmonella typhi [9] = experiment: Antimicrobial activity against Salmonella typhi ATCC 23564 assessed as diameter of inhibition zone at 20 uM after 24 hrs by Kirby -Baur disc diffusion method; format: functional; details: Salmonella enterica subsp. enterica serovar Typhi
Aspergillus flavus [10] = experiment: Antifungal activity against Aspergillus flavus MTCC 1021 after 48 hrs; format: functional
Curvularia lunata [11] = experiment: Antifungal activity against Curvularia lunata MTCC 581 assessed as zone of inhibition at 80 uM after 48 hrs by disc diffusion method; format: functional; details: MTCC 581, 48 h, read-out: IZ; procedure, shortened: as §2
Curvularia lunata [12] = experiment: Antifungal activity against Curvularia lunata MTCC 581 after 48 hrs; format: functional; details: MTCC 581, 48 h
HepG2 = experiment: Cytotoxicity against human HepG2 cells after 24 hrs by MTT assay; format: functional, cell-based
Procedure, shortened: (§4)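 The MTT assay seeded 5 × 10⁴ cells per well and grew them 24 h in RPMI 1640 with compound at 2.5–200 µM. Medium without cells was the blank and adriamycin the positive control. MTT was added for 4 h at 37 °C, formazan was solubilised, and absorbance was read at 570 nm. IC50 is the concentration that cuts viability 50% against untreated cells.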

Pseudomonas aeruginosa [13] = experiment: Antimicrobial activity against Pseudomonas aeruginosa ATCC 15499 assessed as diameter of inhibition zone at 40 uM after 24 hrs by Kirby -Baur disc diffusion method; format: functional; procedure, shortened: as §3
Escherichia coli [14] = experiment: Antimicrobial activity against Escherichia coli ATCC 35218 after 24 hrs by broth micro serial dilution method; format: functional; details: ATCC 35218, 24 h; procedure, shortened: as §1
Staphylococcus aureus [15] = experiment: Antimicrobial activity against Staphylococcus aureus ATCC 11632 after 24 hrs by broth micro serial dilution method; format: functional; details: ATCC 11632, 24 h; procedure, shortened: as §1
Salmonella typhi [16] = experiment: Antimicrobial activity against Salmonella typhi ATCC 23564 assessed as diameter of inhibition zone at 80 uM after 24 hrs by Kirby -Baur disc diffusion method; format: functional, Salmonella enterica subsp. enterica serovar Typhi; details: Salmonella enterica, ATCC 23564, 24 h; read-out: DIZ
HeLa = experiment: Cytotoxicity against human HeLa cells after 24 hrs by MTT assay; format: functional, cell-based; procedure, shortened: as §4
Pseudomonas aeruginosa [17] = experiment: Antimicrobial activity against Pseudomonas aeruginosa ATCC 15499 after 24 hrs by broth micro serial dilution method; format: functional; details: ATCC 15499, 24 h; procedure, shortened: as §1
Escherichia coli [18] = experiment: Antimicrobial activity against Escherichia coli ATCC 35218 assessed as diameter of inhibition zone at 20 uM after 24 hrs by Kirby -Baur disc diffusion method; format: functional; procedure, shortened: as §3
HCT-116 = experiment: Cytotoxicity against human HCT116 cells after 24 hrs by MTT assay; format: functional, cell-based; procedure, shortened: as §4
Staphylococcus aureus [19] = experiment: Antimicrobial activity against Staphylococcus aureus ATCC 11632 assessed as diameter of inhibition zone at 80 uM after 24 hrs by Kirby -Baur disc diffusion method; format: functional; details: ATCC 11632, 24 h, read-out: DIZ; procedure, shortened: as §3
Escherichia coli [20] = experiment: Antimicrobial activity against Escherichia coli ATCC 35218 assessed as diameter of inhibition zone at 80 uM after 24 hrs by Kirby -Baur disc diffusion method; format: functional; details: ATCC 35218, 24 h, read-out: DIZ; procedure, shortened: as §3
Pseudomonas aeruginosa [21] = experiment: Antimicrobial activity against Pseudomonas aeruginosa ATCC 15499 assessed as diameter of inhibition zone at 80 uM after 24 hrs by Kirby -Baur disc diffusion method; format: functional; details: ATCC 15499, 24 h, read-out: DIZ; procedure, shortened: as §3
Trichoderma viride [22] = experiment: Antifungal activity against Trichoderma viride MTCC 1107 assessed as zone of inhibition at 80 uM after 48 hrs by disc diffusion method; format: functional; details: MTCC 1107, 48 h, read-out: IZ; procedure, shortened: as §2
QG-56 = experiment: Cytotoxicity against human QG56 cells after 24 hrs by MTT assay; format: functional, cell-based; procedure, shortened: as §4
Aspergillus flavus [23] = experiment: Antifungal activity against Aspergillus flavus MTCC 1021 assessed as zone of inhibition at 80 uM after 48 hrs by disc diffusion method; format: functional; procedure, shortened: as §2
Escherichia coli [24] = experiment: Antimicrobial activity against Escherichia coli ATCC 35218 assessed as diameter of inhibition zone at 40 uM after 24 hrs by Kirby -Baur disc diffusion method; format: functional; procedure, shortened: as §3
Salmonella typhi [25] = experiment: Antimicrobial activity against Salmonella typhi ATCC 23564 assessed as diameter of inhibition zone at 40 uM after 24 hrs by Kirby -Baur disc diffusion method; format: functional; details: Salmonella enterica subsp. enterica serovar Typhi
Bacillus cereus [26] = experiment: Antimicrobial activity against Bacillus cereus MTCC 7350 assessed as diameter of inhibition zone at 20 uM after 24 hrs by Kirby -Baur disc diffusion method; format: functional; procedure, shortened: as §3
Trichoderma viride [27] = experiment: Antifungal activity against Trichoderma viride MTCC 1107 after 48 hrs; format: functional; details: MTCC 1107, 48 h
Trichoderma viride [28] = experiment: Antifungal activity against Trichoderma viride MTCC 1107 assessed as zone of inhibition at 20 uM after 48 hrs by disc diffusion method; format: functional; procedure, shortened: as §2
Salmonella typhi [29] = experiment: Antimicrobial activity against Salmonella typhi ATCC 23564 after 24 hrs by broth micro serial dilution method; format: functional, Salmonella enterica subsp. enterica serovar Typhi; details: Salmonella enterica, ATCC 23564, 24 h
Pseudomonas aeruginosa [30] = experiment: Antimicrobial activity against Pseudomonas aeruginosa ATCC 15499 assessed as diameter of inhibition zone at 20 uM after 24 hrs by Kirby -Baur disc diffusion method; format: functional; procedure, shortened: as §3
Trichoderma viride [31] = experiment: Antifungal activity against Trichoderma viride MTCC 1107 assessed as zone of inhibition at 40 uM after 48 hrs by disc diffusion method; format: functional; details: MTCC 1107, 48 h, read-out: IZ; procedure, shortened: as §2
Aspergillus niger [32] = experiment: Antifungal activity against Aspergillus niger MTCC 1108 after 48 hrs; format: functional
[33] = ATCC 35218, 24 h, read-out: DIZ

SMILES | MIC (Bacillus cereus [1]) [µM] | zone of inhibition at 80 µM (Bacillus cereus [3]) [mm] | inhibition in vivo at 200 mg/kg (Mus musculus) [%] | inhibition zone (IZ) (Aspergillus niger [4]) | diameter of the inhibition zone (DIZ) (Staphylococcus aureus [5]) | zone of inhibition at 40 µM (Curvularia lunata [6]) [mm] | diameter of the inhibition zone (DIZ) (Staphylococcus aureus [7]) | diameter of the inhibition zone (DIZ) (Bacillus cereus [8]) | MIC (Aspergillus flavus [10]) | zone of inhibition at 80 µM (Curvularia lunata [11]) [mm] | MIC (Curvularia lunata [12]) [µM] | IC50 (HepG2) | diameter of the inhibition zone (DIZ) (Pseudomonas aeruginosa [13]) | MIC (Escherichia coli [14]) [µM] | MIC (Staphylococcus aureus [15]) [µM] | IC50 (HeLa) | MIC (Pseudomonas aeruginosa [17]) [µM] | IC50 (HCT-116) | zone of inhibition at 80 µM (Staphylococcus aureus [19]) [mm] | zone of inhibition at 80 µM (Escherichia coli [20]) [mm] | also measured
COc1cc(/C=C/c2nn(-c3ccccc3)c(/C=C/c3ccc(O)c(OC)c3)c2/N=N/c2ccc(S(=O)(=O)Nc3cc(C)on3)cc2)ccc1O | > 80 | 10 | 25.8 | inactive | inactive | 11 | inactive | inactive | inactive | 13 | 80 (≈ 56.4 µg/mL) | Not Active | inactive | > 80 | > 80 | 100 µM | > 80 | Not Active | 10 | 12 | zone of inhibition at 20 µM (Curvularia lunata [2]; MTCC 581, 48 h, read-out: IZ): 9 mm; diameter of the inhibition zone (DIZ) (Salmonella typhi [9]): inactive; zone of inhibition at 80 µM (Salmonella typhi [16]): 10 mm; zone of inhibition at 20 µM (Escherichia coli [18]; [33]): 9 mm; zone of inhibition at 80 µM (Pseudomonas aeruginosa [21]): 11 mm; zone of inhibition at 80 µM (Trichoderma viride [22]): 13 mm; IC50 (QG-56): > 100 µM; inhibition zone (IZ) (Aspergillus flavus [23]): inactive; zone of inhibition at 40 µM (Escherichia coli [24]; [33]): 10 mm; diameter of the inhibition zone (DIZ) (Salmonella typhi [25]): inactive; diameter of the inhibition zone (DIZ) (Bacillus cereus [26]): inactive; MIC (Trichoderma viride [27]): 40 µM (≈ 28.2 µg/mL); zone of inhibition at 20 µM (Trichoderma viride [28]; MTCC 1107, 48 h, read-out: IZ): 9 mm; MIC (Salmonella typhi [29]): > 80 µM; diameter of the inhibition zone (DIZ) (Pseudomonas aeruginosa [30]): inactive; zone of inhibition at 40 µM (Trichoderma viride [31]): 11 mm; MIC (Aspergillus niger [32]): inactive
COc1cc(/C=C/c2noc(/C=C/c3ccc(O)c(OC)c3)c2/N=N/c2ccc(S(=O)(=O)Nc3cc(C)on3)cc2)ccc1O | > 80 | 9 | 22.5 | inactive | inactive | 9 | inactive | inactive | inactive | 12 | > 80 | Not Active | inactive | > 80 | > 80 | Not Active | > 80 | Not Active | 9 | 9 | inhibition zone (IZ) (Curvularia lunata [2]): inactive; diameter of the inhibition zone (DIZ) (Escherichia coli [18]): inactive; zone of inhibition at 80 µM (Pseudomonas aeruginosa [21]): 9 mm; zone of inhibition at 80 µM (Trichoderma viride [22]): 12 mm; IC50 (QG-56): Not Active; inhibition zone (IZ) (Aspergillus flavus [23]): inactive; diameter of the inhibition zone (DIZ) (Escherichia coli [24]): inactive; diameter of the inhibition zone (DIZ) (Bacillus cereus [26]): inactive; MIC (Trichoderma viride [27]): > 80 µM; inhibition zone (IZ) (Trichoderma viride [28]): inactive; diameter of the inhibition zone (DIZ) (Pseudomonas aeruginosa [30]): inactive; zone of inhibition at 40 µM (Trichoderma viride [31]): 9 mm; MIC (Aspergillus niger [32]): inactive
